Measured values published in ChEMBL document CHEMBL4346686, “Discovery and biological evaluation of novel androgen receptor antagonist for castration-resistant prostate cancer” (Eur J Med Chem, 2019).
The source made the active and inactive calls. The rule behind the calls is not given here.

Legend:
[1] = tested on: VCaP; assay: Antiproliferative activity against human VCaP cells assessed as reduction in cell viability incubated for 6 days by CCK8 assay; assay type: functional, cell-based; settings: 144 h
Procedure, shortened: (§1)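 Cells seeded (2×10^4 per well for VCaP, 1–3×10^3 for the others) and compound added after 24 h as a 9-point, 3-fold serial dilution. Exposure 6 days, then CCK-8 for 1–4 h and absorbance at 450 nm. IC50 from curve fit, mean of at least two independent experiments run in duplicate.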

[2] = Antiproliferative activity against human LNCaP-AR cells assessed as reduction in cell viability incubated for 6 days by CCK8 assay; assay type: functional, cell-based; settings: 144 h; procedure, shortened: as §1
[3] = tested on: PC-3; assay: Antiproliferative activity against human PC3 cells assessed as reduction in cell viability incubated for 6 days by CCK8 assay; assay type: functional, cell-based; settings: PC-3, 144 h; procedure, shortened: as §1
[4] = tested on: CWR22R; assay: Antiproliferative activity against human 22Rv1 cells assessed as reduction in cell viability incubated for 6 days by CCK8 assay; assay type: functional, cell-based; settings: 22Rv1, 144 h; procedure, shortened: as §1
[5] = molecular target: T1, Steroid 17-alpha-hydroxylase/17,20 lyase (Homo sapiens, UniProt P05093); assay: Inhibition of C-myc/DDK tagged human CYP17A1 expressed in HEK293T cells assessed as reduction in formation of 17-OHP at 10 uM incubated for 30 mins by LC-MS/MS analysis; assay type: cell-based; settings: 0.5 h
T1 sequence (P05093 whole entry): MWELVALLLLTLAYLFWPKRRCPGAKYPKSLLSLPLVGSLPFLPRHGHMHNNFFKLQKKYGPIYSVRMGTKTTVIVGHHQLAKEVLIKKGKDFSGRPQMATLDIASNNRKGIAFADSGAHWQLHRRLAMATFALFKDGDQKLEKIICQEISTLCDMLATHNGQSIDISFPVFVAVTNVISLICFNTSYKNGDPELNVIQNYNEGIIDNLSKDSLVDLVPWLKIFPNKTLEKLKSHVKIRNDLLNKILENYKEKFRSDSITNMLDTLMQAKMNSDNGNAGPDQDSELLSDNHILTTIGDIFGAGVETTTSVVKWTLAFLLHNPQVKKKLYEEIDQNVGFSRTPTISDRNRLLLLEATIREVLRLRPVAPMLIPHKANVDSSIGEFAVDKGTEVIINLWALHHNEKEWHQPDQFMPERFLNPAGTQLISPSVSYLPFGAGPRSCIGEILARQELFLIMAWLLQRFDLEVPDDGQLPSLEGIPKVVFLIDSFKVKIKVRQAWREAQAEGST
Procedure, shortened: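 CYP17A1 activity measured as 17α-hydroxyprogesterone formation in 50 mM Tris pH 7.4, 5 mM MgCl2. Incubation 30 min at 37 °C, quenched with 20% trichloroacetic acid; product quantified by LC-MS/MS. Mean ± SD, n = 2.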

[6] = tested on: L02; assay: Antiproliferative activity against human L02 cells assessed as reduction in cell viability incubated for 6 days by CCK8 assay; assay type: cell-based; settings: L02, 144 h; procedure, shortened: as §1
[7] = molecular target: T2, Androgen receptor (Homo sapiens) (UniProt P10275); assay: Antagonist activity at androgen receptor in human VCaP cells assessed as inhibition of R1881-induced FKBP5 mRNA expression at 5 uM after 24 hrs by qRT-PCR analysis; assay type: cell-based
T2 sequence (whole entry): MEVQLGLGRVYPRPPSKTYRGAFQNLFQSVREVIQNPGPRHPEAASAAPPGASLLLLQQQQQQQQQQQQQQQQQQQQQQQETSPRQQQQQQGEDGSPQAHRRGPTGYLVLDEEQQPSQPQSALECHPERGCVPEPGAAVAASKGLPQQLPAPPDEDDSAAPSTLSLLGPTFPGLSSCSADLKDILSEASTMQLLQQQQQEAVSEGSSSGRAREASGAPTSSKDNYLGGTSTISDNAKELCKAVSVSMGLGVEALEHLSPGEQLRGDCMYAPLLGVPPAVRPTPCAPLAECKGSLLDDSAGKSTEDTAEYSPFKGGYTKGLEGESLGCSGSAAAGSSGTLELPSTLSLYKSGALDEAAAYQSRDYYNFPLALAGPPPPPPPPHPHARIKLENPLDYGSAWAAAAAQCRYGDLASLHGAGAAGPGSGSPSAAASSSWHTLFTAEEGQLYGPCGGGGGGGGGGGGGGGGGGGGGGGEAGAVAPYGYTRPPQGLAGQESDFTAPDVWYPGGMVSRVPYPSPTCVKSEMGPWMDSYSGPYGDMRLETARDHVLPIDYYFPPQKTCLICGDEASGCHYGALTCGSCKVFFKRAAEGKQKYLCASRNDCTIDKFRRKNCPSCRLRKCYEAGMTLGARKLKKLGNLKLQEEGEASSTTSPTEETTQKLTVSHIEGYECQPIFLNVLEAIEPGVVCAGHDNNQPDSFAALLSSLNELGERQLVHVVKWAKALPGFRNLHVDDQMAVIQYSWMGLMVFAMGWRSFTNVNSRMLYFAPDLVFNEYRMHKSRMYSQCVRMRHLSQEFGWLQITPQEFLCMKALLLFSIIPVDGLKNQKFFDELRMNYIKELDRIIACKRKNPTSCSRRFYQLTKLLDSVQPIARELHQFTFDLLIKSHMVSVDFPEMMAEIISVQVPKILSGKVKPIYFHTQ
Procedure, shortened: (§2)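 VCaP cells kept 48 h in DMEM with 5% charcoal-stripped FBS, then treated 24 h with compound plus 0.2 nM R1881. RNA extracted with TRIzol, reverse-transcribed, and PSA or FKBP5 mRNA quantified by qRT-PCR normalized to GAPDH. Expressed relative to DMSO-treated samples; mean ± SD, n = 3, two-tailed t-test.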

[8] = molecular target: T2, Androgen receptor (Homo sapiens); assay: Antagonist activity at androgen receptor in human VCaP cells assessed as inhibition of R1881-induced PSA mRNA expression at 5 uM after 24 hrs by qRT-PCR analysis; assay type: cell-based; procedure, shortened: as §2

Row | inhibition at 10 µM [5] | SMILES | IC50 [1] | IC50 [2] | IC50 [3] | IC50 [4] | IC50 [6] | inhibition [7] | inhibition [8]
1 |  | Cc1noc(C)c1-c1cccc2c1CCCN2c1ccc(C#N)c(C(F)(F)F)c1 | > 30 µM | 1.42 µM |  |  |  |  | 
2 |  | CCN(c1ccc(C#N)c(Cl)c1)c1cc(C2=CCCCC2)ccc1C | 20 µM | 2.55 µM |  |  |  |  | 
3 |  | CCN(c1cccc(-n2ccnc2)c1)c1ccc(C#N)c(C(F)(F)F)c1 | > 30 µM | 0.58 µM | > 30 µM | 19 µM |  |  | 
4 |  | CCN(c1ccc(C#N)c(Cl)c1)c1cc(-c2ccco2)ccc1C | > 30 µM | 0.49 µM | > 30 µM | > 30 µM |  |  | 
5 | 100% | C[C@]12CC[C@H](O)CC1=CC[C@@H]1[C@@H]2CC[C@]2(C)C(c3cccnc3)=CC[C@@H]12 [ABIRATERONE] |  |  |  |  |  |  | 
6 |  | CCN(c1ccc(C#N)c(C(F)(F)F)c1)c1cc(-n2ccnc2)ccc1C | 3.92 to 30 µM | 0.4 to 0.56 µM | > 30 µM | 16.3 µM |  |  | 
7 |  | CCN(c1ccc(C#N)c(Cl)c1)c1cc(-c2c[nH]nc2C)ccc1C | 3.19 µM | 0.32 µM | 9.03 µM | 5.38 µM | 5.78 µM |  | 
8 |  | CCN(c1ccc(C#N)c(Cl)c1)c1cc(-c2cn[nH]c2)ccc1C |  | 0.7 µM | 15.3 µM | > 30 µM |  |  | 
9 |  | CCN(c1cccc(-c2ccccc2)c1)c1ccc(C#N)c(Cl)c1 |  | 1.29 µM |  |  |  |  | 
10 |  | N#Cc1ccc(N2CCc3cc(-c4cncnc4)ccc32)cc1C(F)(F)F |  | 21 µM |  |  |  |  | 
11 |  | N#Cc1ccc(N2CCc3cc(-c4cccnc4)ccc32)cc1C(F)(F)F |  | 1.24 µM |  |  |  |  | 
12 |  | Cn1nccc1-c1cccc2c1CCCN2c1ccc(C#N)c(C(F)(F)F)c1 | > 30 µM | 0.24 µM | 9.8 µM | 10.4 µM |  |  | 
13 |  | N#Cc1ccc(N2CCCc3c(-c4cccnc4)cccc32)cc1C(F)(F)F | 13.5 µM | 0.12 µM | 7.97 µM | 12.3 µM | 10.5 µM |  | 
14 |  | CCN(c1ccc(C#N)c(Cl)c1)c1cc(-c2ccccc2)ccc1C | > 30 µM | 2.78 µM |  | > 30 µM | > 30 µM |  | 
15 |  | N#Cc1ccc(N2CCCc3c(-c4ccncc4)cccc32)cc1C(F)(F)F | > 30 µM | 0.07 µM | 28.7 µM | 15 µM | 6.38 µM |  | 
16 |  | CCN(c1ccc(C#N)c(Cl)c1)c1cc(-c2cnc3ccccc3c2)ccc1C | 25.3 µM | 1.98 µM | 3.57 µM |  |  |  | 
17 |  | N#Cc1ccc(N2CCc3cc(-c4cnc5ccccc5c4)ccc3C2)cc1C(F)(F)F | > 30 µM | 0.98 µM | 25.1 µM | 25.9 µM |  |  | 
18 |  | CCN(c1ccc(C#N)c(Cl)c1)c1cc(-c2ccoc2)ccc1C | 4.01 µM | 0.48 µM | > 30 µM | > 30 µM |  |  | 
19 |  | CCN(c1ccc(C#N)c(Cl)c1)c1cc(-c2cncnc2)ccc1C | 3.92 µM | 0.4 µM | > 30 µM | > 30 µM |  | Active | Active
20 | 50% | C[C@]12CC[C@H](O)CC1=CC[C@@H]1[C@@H]2CC[C@]2(C)C(n3cnc4ccccc43)=CC[C@@H]12 [GALETERONE] |  |  |  |  |  |  | 

Row | inhibition at 10 µM [5] | SMILES | IC50 [1] | IC50 [2] | IC50 [3] | IC50 [4] | IC50 [6] | inhibition [7] | inhibition [8]
21 |  | CCN(c1ccccn1)c1cc(-c2c(C)noc2C)ccc1C | 0.87 µM | 0.63 µM | 4.8 µM | 5.43 µM | 4.42 µM |  | 
22 |  | CCN(c1cccc(-n2ccnc2)c1)c1ccc(C#N)c(Cl)c1 | > 30 µM | 0.33 µM | > 30 µM | > 30 µM | 23.2 µM |  | 
23 |  | N#Cc1ccc(N2CCc3cc(-c4cccnc4)ccc3C2)cc1C(F)(F)F | 2.53 µM | 0.76 µM |  | 4.79 µM |  |  | 
24 |  | N#Cc1ccc(N2CCc3cc(-c4cncnc4)ccc3C2)cc1C(F)(F)F |  | 1.67 µM |  |  |  |  | 
25 |  | CCN(c1ccc(C#N)c(Cl)c1)c1cc(-n2ccnc2)ccc1C | > 30 µM | 0.32 µM | > 30 µM | > 30 µM | 15 µM |  | 
26 |  | CCN(c1ccc(C#N)c(Cl)c1)c1cc(-n2cnc3ccccc32)ccc1C | 8.56 µM | 0.39 µM | 8.16 µM | 3.04 µM |  |  | 
27 |  | CCN(c1ccc(C#N)c(Cl)c1)c1cc(-n2cccn2)ccc1C | 2.34 µM | 0.29 µM | 15.7 µM | > 30 µM |  |  | 
28 |  | CCN(c1ccc(C#N)c(Cl)c1)c1cc(-c2ccnn2C)ccc1C | 1.67 µM | 0.17 µM | 7.29 µM | 4.33 µM | 6.23 µM | Active | Active
29 |  | Cc1ccc(-c2c(C)noc2C)cc1Nc1ccncc1 | 1.97 µM | 3.7 µM |  |  |  | Active | Active
30 |  | CCN(c1ccc(C#N)c(Cl)c1)c1cc(-c2cccnc2)ccc1C | 1.27 µM | 0.33 µM | 11 µM | 2 µM | 12.7 µM | Active | Active
31 |  | CCN(c1ccc(C#N)c(Cl)c1)c1cc(-c2ccncc2)ccc1C | 2.9 µM | 0.48 µM | 3.58 µM | 1.03 µM | 1.73 µM |  | 
32 |  | N#Cc1ccc(N2CCc3cc(-c4cnc5ccccc5c4)ccc32)cc1C(F)(F)F |  | 11.5 µM |  |  |  |  | 
33 |  | CCN(c1ccncc1)c1cc(-c2c(C)noc2C)ccc1C | 2.01 µM | 2.88 µM |  |  |  |  | 
34 |  | N#Cc1ccc(N2CCc3cc(-c4ccncc4)ccc3C2)cc1C(F)(F)F | 3.5 µM | 0.98 µM |  | 6.94 µM |  |  | 
35 |  | CCN(c1ccc(C#N)c(Cl)c1)c1cc(-c2c(C)noc2C)ccc1C | 1.2 µM | 0.19 µM | 4.84 µM | 2.99 µM | 8.67 µM |  | 
36 |  | Cc1noc(C)c1-c1cccc(Oc2ccc(C#N)c(C(F)(F)F)c2)c1 |  | 1.67 µM |  |  |  |  | 
37 |  | CCN(c1ccc(C#N)c(Cl)c1)c1cc(-c2ccc(F)nc2)ccc1C | > 30 µM | 0.41 µM | > 30 µM | 16.5 µM |  |  | 
38 |  | CCN(c1ccc(C#N)c(Cl)c1)c1cc(-c2cccs2)ccc1C |  | 0.38 µM | > 30 µM | 22 µM |  |  | 
39 |  | CCN(c1cccc(-c2cncnc2)c1)c1ccc(C#N)c(Cl)c1 | > 30 µM | 0.36 µM | > 30 µM | > 30 µM |  |  | 
